Measured values of several laboratories.
Each line is one published result; the experiments were not run side by side.
USP51: Ubiquitin carboxyl-terminal hydrolase 51 (USP51, Homo sapiens, UniProt Q70EK9)
CASP3: Caspase-3 (CASP3, Homo sapiens, UniProt P42574)
PDE10A: cAMP and cAMP-inhibited cGMP 3',5'-cyclic phosphodiesterase 10A (PDE10A, Homo sapiens, UniProt Q9Y233)

For `O=c1cccc2n1C[C@@H]1CNC[C@H]2C1`, the inhibition was 0% (USP51; enzyme activity; inhibitor; 5 µM).
The inhibition of `CC(=O)N[C@@H](CC(=O)O)C(=O)N[C@@H](CC(N)=O)C(=O)N[C@@H](CC(C)C)C(=O)N[C@H](C=O)CC(=O)O` is reported as 25% (CASP3; enzyme activity; inhibitor; 10 nM).
The inhibition of `O=C1CCC[C@@H]2[C@H]3CCCN4CCC[C@H](CN12)[C@@H]34` is reported as 0% (USP51; enzyme activity; inhibitor; 5 µM).
For `C#Cc1n[nH]c2c(-c3cn([C@@H](C)c4ccccc4)c(=O)[nH]c3=O)cc(F)cc12`, the inhibition was -1.6% (DNA-dependent protein kinase catalytic subunit (PRKDC, Homo sapiens, UniProt P78527); enzyme activity; inhibitor; 0.1 µM).
The inhibition of `C[C@H]1C(=O)O[C@@H]2CCN3CC=C(COC(=O)[C@](C)(O)[C@]1(C)O)[C@H]23` is reported as 42% (USP51; enzyme activity; inhibitor; 5 µM).
`c1ccc(C(NCCNC(c2ccccc2)c2ccccc2)c2ccccc2)cc1` gave an inhibition of 0% (PDE10A; enzyme activity; inhibitor; 10 µM).
The inhibition of `Cc1ncc(C)n2nc(/C=C/c3nc(N4CCCC4)cc(N4CCOCC4)n3)nc12` is reported as 3% (Peroxisome proliferator-activated receptor gamma (PPARG, Homo sapiens, UniProt P37231); ligand displacement; 10 µM).
`C[C@H](C(=O)N[C@H]1COc2ccccc2[C@@H]1S(C)(=O)=O)c1ccc(F)cc1` gave an inhibition of -4% (PDE10A; enzyme activity; inhibitor; 10 µM).
`C[C@@H]1CC[C@H]2[C@@H](C)C(=O)O[C@@H]3O[C@@]4(C)CC[C@@H]1[C@]32OO4` gave an inhibition of 17% (USP51; enzyme activity; inhibitor; 5 µM).
`C#Cc1n[nH]c2c(-c3cn([C@@H](C)c4ccccn4)c(=O)[nH]c3=O)cc(F)cc12` has an inhibition of 4.6% (AP2-associated protein kinase 1 (AAK1, Homo sapiens, UniProt Q2M2I8); enzyme activity; inhibitor; 0.1 µM).
With `CN(C)C(=O)COC(=O)Cc1ccc(OC(=O)c2ccc(NC(=N)N)cc2)cc1` the inhibition was 0% (CASP3; enzyme activity; inhibitor; 10 µM).
With `O=C(Nc1cccnn1)N1CCN([C@@H]2CCOc3cc(C(F)(F)F)ccc32)CC1` the inhibition was -7% (Angiotensin-converting enzyme (ACE, Homo sapiens, UniProt P12821); enzyme activity; inhibitor; 20 µM).
`N=C(N)c1ccc2cc(OC(=O)c3ccc(N=C(N)N)cc3)ccc2c1` gave an inhibition of 0% (CASP3; enzyme activity; inhibitor; 10 µM).
For `Cn1cc(-c2cc(F)cc(N3CCn4c(cc5c4CCCC5)C3=O)c2CO)cc(Nc2ccc(N3CCN(C4COC4)CC3)cn2)c1=O`, the inhibition was 15% (Calcium/calmodulin-dependent protein kinase type IV (CAMK4, Homo sapiens, UniProt Q16566); enzyme activity; inhibitor; 0.1 µM).
`CC(C)[C@]12O[C@H]1[C@@H]1O[C@]13[C@]1(O[C@H]1C[C@H]1C4=C(CC[C@@]13C)C(=O)OC4)[C@@H]2O` gave an inhibition of 0% (USP51; enzyme activity; inhibitor; 5 µM).
With `O=C(O[C@@H]1Cc2c(O)cc(O)cc2O[C@@H]1c1cc(O)c(O)c(O)c1-c1c([C@H]2Oc3cc(O)cc(O)c3C[C@H]2OC(=O)c2cc(O)c(O)c(O)c2)cc(O)c(O)c1O)c1cc(O)c(O)c(O)c1` the inhibition was 25% (Tyrosine-protein phosphatase non-receptor type 22 (PTPN22, Homo sapiens, UniProt Q9Y2R2); enzyme activity; inhibitor; fluorescence; 10 µM).
